Consider one compound from ChEMBL document CHEMBL5678802, “Small-molecule p21-activated kinase inhibitor PF-3758309 is a potent inhibitor of oncogenic signaling and tumor growth” (Proc Natl Acad Sci U S A, 2010).

In experiment [1] the test system is T84. The experiment is described as follows: Antiproliferative activity against human T84 cells assessed as inhibition of cell proliferation incubated for 3 days by CellTiter-Glo Luminescent Cell Viability Assay. Format: functional, cell-based. The following applies: T84, 72 h. Put shortly:
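Cells of each line were plated in 384-well plates on day 1 and exposed to compound from day 2 for 3 days. On day 5 all medium was aspirated. Viable cell number was read by CellTiter-Glo luminescence, which quantifies cellular ATP.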
For orientation: Cellular ATP, detected with luciferase, serves as a proxy for viable cell number.

Experiment [2] relates to HuP-T4. The experiment is described as follows: Antiproliferative activity against human HuP-T4 cells assessed as inhibition of cell proliferation incubated for 3 days by CellTiter-Glo Luminescent Cell Viability Assay. The note with it: HuP-T4, 72 h. Format: functional, cell-based. Put shortly:
(§1)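 Cancer cell lines seeded in 384-well plates on day 1; compound added on day 2 and left for 3 days. On day 5 all medium was aspirated, and viable cells were quantified by CellTiter-Glo luminescence, which measures cellular ATP. Dose-dependent effects on proliferation were determined.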

In experiment [3] the test system is DAN-G. The experiment is described as follows: Antiproliferative activity against human DAN-G cells assessed as inhibition of cell proliferation incubated for 3 days by CellTiter-Glo Luminescent Cell Viability Assay. The format is functional, cell-based. The note with it: 72 h. Put shortly: as §1
Experiment [4] relates to COLO 320DM. The experiment is described as follows: Inhibition of anchorage independent cell growth in human COLO 320DM cells incubated for 6 days by Alamar blue reagent based fluorescence plate reader analysis. The format is functional. The following applies: 144 h. (The colour change of resazurin is a common sign of viable cells or microbes.)
For experiment [5], the system named is MCF10. The experiment is described as follows: Antiproliferative activity against human MCF10 cells assessed as inhibition of cell proliferation incubated for 3 days by CellTiter-Glo Luminescent Cell Viability Assay. The format is functional, cell-based. The note with it: MCF10, 72 h. Summed up: as §1
Experiment [6] can be described thus: Antiproliferative activity against human 184A1 cells assessed as inhibition of cell proliferation incubated for 3 days by CellTiter-Glo Luminescent Cell Viability Assay. Format: functional, cell-based. The note with it: 184A1, 72 h. Summed up:
as §1

Experiment [7] deals with MDA-MB-453. The experiment is described as follows: Antiproliferative activity against human MDA-MB-453 cells assessed as inhibition of cell proliferation incubated for 3 days by CellTiter-Glo Luminescent Cell Viability Assay. Format: functional, cell-based. The note with it: MDA-MB-453, 72 h. Put shortly:
as §1

Experiment [8] deals with DLD-1. The experiment is described as follows: Antitumor activity against PAK4 -/+ human DLD-1 cells xenografted in nude mouse assessed as tumor growth inhibition at 20 mg/kg, po administered once daily for 9 to 18 days relative to control. The format is functional. The following applies: time 9-18 day, read-out: TGI. Put shortly:
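Tumor cells were implanted s.c. into the right flank of female nu/nu nude mice aged 6–8 weeks. Animals were randomized into treatment groups once tumors were established (example: day 8 postimplant, about 170 mm3, animals >22 g). Compound in 0.5% methylcellulose was given by oral gavage. Tumors were measured with calipers two to three times per week.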
A general note: Xenograft models place foreign cells or tissue in a host animal.

Experiment [9] has as its target T1, Ribosomal protein S6 kinase alpha-1 (Homo sapiens, UniProt Q15418). The experiment can be described thus: Inhibition of human RSK1 in presence of ATP relative to control. The following applies: concentration not given here.
In experiment [10] the target is T2, Protein kinase C beta type (Homo sapiens, UniProt P05771). The experiment is described as follows: Inhibition of human PKCbeta-II in presence of ATP relative to control. The note with it: concentration not given here.
T2 sequence (P05771 2-671 limits assumed): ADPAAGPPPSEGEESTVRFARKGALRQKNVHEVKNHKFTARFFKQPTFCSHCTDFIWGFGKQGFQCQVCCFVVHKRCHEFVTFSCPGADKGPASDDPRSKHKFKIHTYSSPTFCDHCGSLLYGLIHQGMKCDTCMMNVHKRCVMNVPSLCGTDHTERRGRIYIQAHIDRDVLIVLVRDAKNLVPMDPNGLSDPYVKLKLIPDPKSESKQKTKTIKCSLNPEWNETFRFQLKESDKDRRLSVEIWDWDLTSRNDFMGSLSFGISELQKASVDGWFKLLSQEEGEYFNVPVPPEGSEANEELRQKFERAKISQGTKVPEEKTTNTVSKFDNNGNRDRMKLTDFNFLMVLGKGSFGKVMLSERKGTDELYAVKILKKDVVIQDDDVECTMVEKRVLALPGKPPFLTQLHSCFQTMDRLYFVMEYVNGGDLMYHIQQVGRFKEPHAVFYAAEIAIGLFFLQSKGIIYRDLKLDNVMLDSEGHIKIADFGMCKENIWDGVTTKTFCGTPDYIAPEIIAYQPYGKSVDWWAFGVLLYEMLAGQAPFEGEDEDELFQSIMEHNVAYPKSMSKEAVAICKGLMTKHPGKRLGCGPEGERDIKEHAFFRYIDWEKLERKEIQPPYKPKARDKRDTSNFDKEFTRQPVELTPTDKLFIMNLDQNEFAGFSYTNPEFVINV
The target of experiment [11] is Serine/threonine-protein kinase D2 (Homo sapiens) (UniProt Q9BZL6). The experiment is described as follows: Inhibition of human PKD2 (PRKD2) in presence of ATP relative to control. The note with it: concentration not given here.
Serine/threonine-protein kinase D2 (Homo sapiens), sequence (Q9BZL6 whole entry): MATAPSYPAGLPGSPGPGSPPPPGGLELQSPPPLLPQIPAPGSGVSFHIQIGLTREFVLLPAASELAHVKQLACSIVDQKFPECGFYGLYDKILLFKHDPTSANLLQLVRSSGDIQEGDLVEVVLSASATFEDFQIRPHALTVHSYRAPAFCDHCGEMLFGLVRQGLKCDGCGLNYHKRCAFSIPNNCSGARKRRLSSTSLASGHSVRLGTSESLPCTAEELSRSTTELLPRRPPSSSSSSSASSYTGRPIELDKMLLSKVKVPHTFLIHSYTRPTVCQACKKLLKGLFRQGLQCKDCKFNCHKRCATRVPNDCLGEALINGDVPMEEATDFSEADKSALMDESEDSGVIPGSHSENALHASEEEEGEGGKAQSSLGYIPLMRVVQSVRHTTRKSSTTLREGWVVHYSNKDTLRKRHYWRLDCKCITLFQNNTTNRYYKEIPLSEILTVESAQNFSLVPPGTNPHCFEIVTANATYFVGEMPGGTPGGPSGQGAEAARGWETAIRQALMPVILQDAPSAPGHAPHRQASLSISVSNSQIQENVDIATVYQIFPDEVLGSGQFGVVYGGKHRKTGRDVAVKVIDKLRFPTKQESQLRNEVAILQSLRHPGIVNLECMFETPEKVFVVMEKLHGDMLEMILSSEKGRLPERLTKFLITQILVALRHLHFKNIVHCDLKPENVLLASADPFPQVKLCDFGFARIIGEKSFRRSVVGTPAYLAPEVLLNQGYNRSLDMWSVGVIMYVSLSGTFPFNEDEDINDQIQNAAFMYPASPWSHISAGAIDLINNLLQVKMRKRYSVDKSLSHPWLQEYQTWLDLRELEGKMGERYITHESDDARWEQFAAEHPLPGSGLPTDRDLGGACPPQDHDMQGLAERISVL
For experiment [12], the target named is T2, Protein kinase C beta type. The experiment is described as follows: Inhibition of human PKCbeta1 in presence of ATP relative to control. The note with it: concentration not given here.
The target of experiment [13] is Serine/threonine-protein kinase Chk2 (Homo sapiens, UniProt O96017). The experiment is described as follows: Inhibition of human CHK2 assessed as inhibition constant in presence of ATP.
Serine/threonine-protein kinase Chk2, sequence (O96017 whole entry): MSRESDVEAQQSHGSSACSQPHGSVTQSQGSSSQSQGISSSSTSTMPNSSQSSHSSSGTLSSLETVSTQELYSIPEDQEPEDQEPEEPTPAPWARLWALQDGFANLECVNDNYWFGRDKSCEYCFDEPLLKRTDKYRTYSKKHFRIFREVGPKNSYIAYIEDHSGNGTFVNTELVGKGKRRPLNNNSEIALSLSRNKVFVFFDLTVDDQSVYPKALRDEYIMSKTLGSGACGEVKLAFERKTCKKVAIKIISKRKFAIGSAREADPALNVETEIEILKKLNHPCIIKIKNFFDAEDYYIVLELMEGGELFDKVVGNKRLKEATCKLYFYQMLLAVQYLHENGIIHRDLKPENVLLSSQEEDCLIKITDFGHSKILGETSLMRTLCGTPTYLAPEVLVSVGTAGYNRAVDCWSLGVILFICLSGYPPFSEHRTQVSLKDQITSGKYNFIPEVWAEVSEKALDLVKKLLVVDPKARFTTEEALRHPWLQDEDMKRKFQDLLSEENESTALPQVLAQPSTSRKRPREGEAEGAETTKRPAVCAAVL
The target of experiment [14] is T1, Ribosomal protein S6 kinase alpha-1. The experiment can be described thus: Inhibition of human RSK1 assessed as inhibition constant in presence of ATP.
For experiment [15], the target named is T3, cGMP-dependent protein kinase 1 (Homo sapiens, UniProt Q13976).
T3 sequence (Q13976 whole entry): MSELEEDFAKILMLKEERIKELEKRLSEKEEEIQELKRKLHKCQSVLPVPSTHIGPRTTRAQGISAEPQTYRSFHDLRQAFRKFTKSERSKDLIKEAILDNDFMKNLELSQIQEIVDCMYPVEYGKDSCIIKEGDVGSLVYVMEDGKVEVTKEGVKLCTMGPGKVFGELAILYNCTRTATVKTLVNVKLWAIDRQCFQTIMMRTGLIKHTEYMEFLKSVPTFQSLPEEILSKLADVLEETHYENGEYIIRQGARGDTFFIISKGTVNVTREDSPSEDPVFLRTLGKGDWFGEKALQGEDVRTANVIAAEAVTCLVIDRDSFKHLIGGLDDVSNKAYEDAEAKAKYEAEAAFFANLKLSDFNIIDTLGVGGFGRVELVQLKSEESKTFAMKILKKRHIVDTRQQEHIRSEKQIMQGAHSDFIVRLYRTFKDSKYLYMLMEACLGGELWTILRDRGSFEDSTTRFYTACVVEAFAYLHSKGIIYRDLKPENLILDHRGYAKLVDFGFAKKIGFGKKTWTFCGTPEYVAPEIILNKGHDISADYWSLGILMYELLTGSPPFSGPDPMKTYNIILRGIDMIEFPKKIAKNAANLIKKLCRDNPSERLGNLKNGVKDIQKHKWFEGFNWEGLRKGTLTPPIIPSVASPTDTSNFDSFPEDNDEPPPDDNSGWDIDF
The experiment is described as follows: Inhibition of human PRKG1 assessed as inhibition constant in presence of ATP.

Experiment [16] relates to HEK293. The experiment can be described thus: Inhibition of YFP/YFP variant coding sequence fused Mnk1/p38alpha (unknown origin) expressed in HEK293 cells incubated for 8 to 24 hrs by fluorescence based analysis. Format: cell-based. The following applies: Homo sapiens, time 8-24 hrs.
Experiment [17] deals with HCT-116. The experiment can be described thus: Antitumor activity against human HCT-116 cells xenografted in nude mouse assessed as tumor growth inhibition at 7.5 mg/kg, po administered twice daily for 9 to 18 days relative to control. The note with it: time 9-18 day, read-out: TGI. Format: functional.
Experiment [18] deals with MDA-MB-231. The experiment is described as follows: Antitumor activity against human MDA-MB-231 cells xenografted in nude mouse assessed as tumor growth inhibition at 20 mg/kg, po administered once daily for 9 to 18 days relative to control. Format: functional. The following applies: time 9-18 day, read-out: TGI.
For experiment [19], the system named is HCT-116. The experiment can be described thus: Antitumor activity against human HCT-116 cells xenografted in nude mouse assessed as tumor growth inhibition at 3.3 mg/kg administered via pump for 9 days relative to control. The format is functional. The following applies: HCT-116, 216 h, time 9 day, read-out: TGI.
In experiment [20] the test system is HCT-116. The experiment can be described thus: Antitumor activity against human HCT-116 cells xenografted in nude mouse assessed as inhibition of [3H]FLT uptake at 15 mg/kg, po administered twice a day for 6 days and measured after 2 hrs post [3H]FLT administration by scintillation counter analysis relative to control. The format is functional. The following applies: HCT-116, 144 h, time 6 day. Summed up:
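HCT116 xenograft mice (tumors 300–350 mm3, n = 5 per group) received oral vehicle or compound, with harvests on days 2, 3 and 6. Isoflurane-anesthetized mice were given [3H]FLT (15 nCi/g, i.p.) 2 h before killing. Tumor and liver were weighed, solubilized and scintillation-counted. SUV = C/(ID/W), and uptake is reported as the tumor-to-liver SUV ratio.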

The subject of experiment [21] is HCT-116. The experiment is described as follows: Antitumor activity against human HCT-116 cells xenografted in nude mouse assessed as reduction in Src phosphorylation at Y527 residue at 15 to 150 mg/kg/day administered via pump for 18 hrs by Reverse-Phase protein array analysis. Format: functional, organism-based. The note with it: dose 15-150 mg/kg/day.
The target in experiment [22] is Serine/threonine-protein kinase PAK 4 (Homo sapiens, UniProt O96013). The note with it: dose 50.0 µM.
Serine/threonine-protein kinase PAK 4, sequence (O96013 whole entry, looked up): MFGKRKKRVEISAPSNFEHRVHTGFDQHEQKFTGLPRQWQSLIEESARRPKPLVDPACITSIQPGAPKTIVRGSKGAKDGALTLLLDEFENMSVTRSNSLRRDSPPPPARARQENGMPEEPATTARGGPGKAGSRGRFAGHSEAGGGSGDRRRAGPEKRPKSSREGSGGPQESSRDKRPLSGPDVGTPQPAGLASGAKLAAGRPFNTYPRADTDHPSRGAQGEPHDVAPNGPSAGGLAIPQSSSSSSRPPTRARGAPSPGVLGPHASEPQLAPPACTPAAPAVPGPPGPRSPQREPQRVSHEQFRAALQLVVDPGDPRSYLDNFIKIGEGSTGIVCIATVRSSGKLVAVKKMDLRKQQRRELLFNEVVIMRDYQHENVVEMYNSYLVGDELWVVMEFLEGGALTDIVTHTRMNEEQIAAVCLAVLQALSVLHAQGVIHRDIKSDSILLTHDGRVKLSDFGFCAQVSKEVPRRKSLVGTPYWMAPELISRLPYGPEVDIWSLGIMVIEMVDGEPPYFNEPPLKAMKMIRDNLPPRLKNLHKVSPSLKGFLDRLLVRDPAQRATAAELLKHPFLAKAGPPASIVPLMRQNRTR

The structures appear in SMILES notation. Calls of active or inactive are those of the source. The calls are words filed in the database; no cut-off is given here.

T1 sequence (Q15418 whole entry): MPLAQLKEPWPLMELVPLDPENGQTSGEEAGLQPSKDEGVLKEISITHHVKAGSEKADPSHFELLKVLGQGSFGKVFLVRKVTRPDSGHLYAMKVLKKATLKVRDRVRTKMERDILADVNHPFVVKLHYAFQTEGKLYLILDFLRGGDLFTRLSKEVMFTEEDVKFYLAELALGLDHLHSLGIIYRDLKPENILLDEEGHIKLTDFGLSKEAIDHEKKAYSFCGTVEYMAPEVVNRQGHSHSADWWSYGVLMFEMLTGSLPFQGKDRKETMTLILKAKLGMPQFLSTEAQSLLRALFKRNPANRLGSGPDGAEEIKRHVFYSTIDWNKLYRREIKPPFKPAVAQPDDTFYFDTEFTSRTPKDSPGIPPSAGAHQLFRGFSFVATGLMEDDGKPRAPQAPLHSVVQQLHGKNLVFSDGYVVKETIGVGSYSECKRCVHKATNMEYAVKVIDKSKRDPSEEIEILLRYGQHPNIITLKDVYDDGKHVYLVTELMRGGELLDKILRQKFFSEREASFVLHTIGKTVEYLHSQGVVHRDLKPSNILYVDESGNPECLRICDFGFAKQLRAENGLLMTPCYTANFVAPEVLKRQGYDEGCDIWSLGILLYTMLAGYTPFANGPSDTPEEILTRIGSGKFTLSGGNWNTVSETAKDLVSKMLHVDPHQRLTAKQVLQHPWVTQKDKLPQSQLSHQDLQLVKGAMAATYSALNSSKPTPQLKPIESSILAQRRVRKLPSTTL

Regarding `Cc1nc(Nc2n[nH]c3c2CN(C(=O)N[C@H](CN(C)C)c2ccccc2)C3(C)C)c2sccc2n1` [PF-03758309], the IC50 (usually the concentration needed to halve the response being measured) was 0.089 µM in experiment [1]; 0.231 µM in experiment [2]; 0.518 µM in [3]; 0.373 µM in experiment [4]; 0.00021 µM in experiment [5]; 0.00083 µM in experiment [6]. Also, in [7], the IC50 is 0.0133 µM. For the same compound, the inhibition in vivo at 20 mg/kg in experiment [8] was determined as 0%; in [18] it was 89%. The inhibition (in general, the drop in the measured response relative to a control, in per cent) in experiment [9] came out at 101%; in [10] it was 90%; in experiment [11], 96%; in experiment [12] it was 71%. Besides, the Ki (in general, a dissociation constant, usually derived from enzyme kinetics or from competition with a known ligand) is 0.003 µM in [13], 0.005 µM in [14] and 0.015 µM in experiment [15]. Moreover, in experiment [16], the inhibition entry is “Active”. Also, the inhibition in vivo at 7.5 mg/kg in [17] worked out at 64%. Besides, in experiment [19], the inhibition in vivo at 3.3 mg/kg was determined as 114%. Further, the inhibition in vivo at 15 mg/kg in experiment [20] worked out at 32.5%. Moreover, the result in experiment [21] was Active. In addition, the deltaH in [22] was -5 kcal/mol.
